In brackets after ≈: the same amount, converted by molar mass. Activity calls are given as the source filed them. The rule behind the calls is not given here.
How the values were obtained:
[1] = system: H125; assay: Cytotoxicity against human H125 cells; type: functional, cell-based
[2] = Cytotoxicity against human NCI-H322 cells; type: functional, cell-based
[3] = system: A704; assay: Cytotoxicity against human A704 cells; type: functional, cell-based
[4] = system: EKVX; assay: Cytotoxicity against human EKVX cells; type: functional, cell-based
[5] = system: UO-31; assay: Cytotoxicity against human UO31 cells; type: functional, cell-based
[6] = system: OVCAR-8; assay: Cytotoxicity against human OVCAR8 cells; type: functional, cell-based
[7] = system: MCF7; assay: Cytotoxicity against human MCF7 cells; type: functional, cell-based
[8] = system: NCI-H69; assay: Cytotoxicity against human H69 cells; type: functional, cell-based
[9] = system: SN12K1; assay: Cytotoxicity against human SN12K1 cells; type: functional, cell-based
[10] = system: DLD-1; assay: Cytotoxicity against human DLD1 cells; type: functional, cell-based
[11] = system: U-251; assay: Cytotoxicity against human U251 cells; type: functional, cell-based
[12] = system: RPMI-7951; assay: Cytotoxicity against human RPMI7951 cells; type: functional, cell-based
[13] = system: SNB-75; assay: Cytotoxicity against human SNB75 cells; type: functional, cell-based
[14] = system: NCI-H82; assay: Cytotoxicity against human H82 cells; type: functional, cell-based
[15] = system: OVCAR-5; assay: Cytotoxicity against human OVCAR5 cells; type: functional, cell-based
[16] = system: SK-MEL-2; assay: Cytotoxicity against human SK-MEL-2 cells; type: functional, cell-based
[17] = system: HCC 2998; assay: Cytotoxicity against human HCC2998 cells; type: functional, cell-based
[18] = system: HOP-62; assay: Cytotoxicity against human HOP62 cells; type: functional, cell-based
[19] = system: NCI-H524; assay: Cytotoxicity against human NCI-H524 cells; type: functional, cell-based
[20] = system: NCI/ADR-RES; assay: Cytotoxicity against human MCF7/ADR cells; type: functional, cell-based
[21] = system: P388; assay: In vivo antileukemic activity in mouse P388 cells at 0.1 mg/kg relative to control; type: functional
How it was run: (§1)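 In vivo P-388 lymphocytic leukemia model run by standard National Cancer Institute procedures; activity is reported as T/C (%), treated relative to control.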

[22] = system: SK-MEL-5; assay: Cytotoxicity against human SK-MEL-5 cells; type: functional, cell-based
[23] = system: MOLT-4; assay: Cytotoxicity against human MOLT4 cells; type: functional, cell-based
[24] = system: A498; assay: Cytotoxicity against human A498 cells; type: functional, cell-based
[25] = system: HL-60(TB); assay: Cytotoxicity against human HL-60(TB) cells; type: functional, cell-based
[26] = system: NCI-H146; assay: Cytotoxicity against human NCI-H146 cells; type: functional, cell-based
[27] = system: K562; assay: Cytotoxicity against human K562 cells; type: functional, cell-based
[28] = system: NCI-H23; assay: Cytotoxicity against human H23 cells; type: functional, cell-based
[29] = system: Malme-3M; assay: Cytotoxicity against human MALME-3M cells; type: functional, cell-based
[30] = system: P388; assay: Cytotoxicity against adriamycin-resistant mouse P388 cells; type: functional, cell-based
[31] = system: SW-620; assay: Cytotoxicity against human SW620 cells; type: functional, cell-based
[32] = system: SNB-19; assay: Cytotoxicity against human SNB19 cells; type: functional, cell-based
[33] = system: SNB44; assay: Cytotoxicity against human SNB44 cells; type: functional, cell-based
[34] = system: NCI-H522; assay: Cytotoxicity against human NCI-H522 cells; type: functional, cell-based
[35] = system: P388; assay: In vivo antileukemic activity in mouse P388 cells at 0.5 mg/kg relative to control; type: functional; how it was run: as §1

Question: What does the source list for `CCCCCCCCCCCCCCCC(=O)OCC1=C[C@@H]2C(=O)[C@]3(C=C(C)[C@H](OC(=O)C(C)C(C)C)[C@@]3(O)[C@@H]1O)[C@H](C)C[C@]1(OC(=O)CCCCCCCCCCC)[C@H]2C1(C)C` (stereo not given in full) [KANSUIPHORIN A]?
Answer: Activity [1]: inactive; IC50 [2]: 0.33 µg/mL (≈ 0.374 µM); IC50 [3]: 0.03 µg/mL (≈ 0.034 µM); Activity [4]: inactive; Activity [5]: inactive; Activity [6]: inactive; Activity [7]: inactive; Activity [8]: inactive; IC50 [9]: 0.07 µg/mL (≈ 0.0792 µM); Activity [10]: inactive; Activity [11]: inactive; IC50 [12]: 0.05 µg/mL (≈ 0.0566 µM); Activity [13]: inactive; Activity [14]: inactive; Activity [15]: inactive; Activity [16]: inactive; Activity [17]: inactive; IC50 [18]: 0.06 µg/mL (≈ 0.0679 µM); Activity [19]: inactive; Activity [20]: inactive; T/C [21]: >=176%; IC50 [22]: 0.14 µg/mL (≈ 0.158 µM); IC50 [23]: 0.13 µg/mL (≈ 0.147 µM); IC50 [24]: 0.02 µg/mL (≈ 0.0226 µM); IC50 [25]: 0.03 µg/mL (≈ 0.034 µM); Activity [26]: inactive; IC50 [27]: 0.03 µg/mL (≈ 0.034 µM); Activity [28]: inactive; IC50 [29]: 0.32 µg/mL (≈ 0.362 µM); Activity [30]: inactive; IC50 [31]: 0.08 µg/mL (≈ 0.0906 µM); Activity [32]: inactive; Activity [33]: inactive; Activity [34]: inactive

Question: Which T/C [35] does the source give for `CCCCCCCCCCCCCCCC(=O)OC[C@@]12O[C@@H]1[C@@H]1C(=O)[C@]3(C=C(C)[C@H](OC(=O)C(C)C(C)C)[C@@]3(O)[C@@H]2O)[C@H](C)C[C@]2(OC(=O)CCCCCCCCCCC)[C@H]1C2(C)C` (stereo not given in full) [KANSUIPHORIN B] here?
Answer: >=177%

From ChEMBL document CHEMBL1158959, “Antitumor agents, 119. Kansuiphorins A and B, two novel antileukemic diterpene esters from Euphorbia kansui” (J Nat Prod, 1991)
